Data from publication PMC9292600 (Clinical Pharmacology in Drug Development, 2021).
Like-named read-outs stand apart in the source and are kept apart here.

What was measured:
[1] = cited from earlier work
[2] = both acetate and freebase forms, cited from earlier work
[3] = Safety and tolerability; format: in vivo, human (healthy adult participants)
Outline: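 Healthy adults received single 100-mg oral doses of 4×25-mg tablets, either fasted, after a high-fat meal, or after five evening doses of rabeprazole 20 mg. Safety was monitored by physical examination, laboratory tests, ECG, concomitant medication review, and AE frequency and severity. The safety population comprised all participants receiving ≥1 dose of study medication.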

[4] = format: in vivo, human (healthy adult participants); details: for AUC(0-inf) / AUC(0-t) / Cmax / half-life / Tmax: human, plasma, po; for Tmax: median (range)
[5] = Treatment A: 100-mg tablets, fasted, n = 24
[6] = Treatment B: 100-mg tablets + high-fat meal, n = 23
[7] = Treatment C: 100-mg tablets + rabeprazole 20 mg, n = 23
[8] = Treatment D: 100-mg oral solution, n = 24
[9] = 100-mg oral solution (test) versus 100-mg tablets (reference)
[10] = 100-mg tablets + high-fat meal (test) versus 100-mg tablets (reference)
[11] = 100-mg tablets + rabeprazole 20-mg (test) versus 100-mg tablets (reference)

## C[C@H]1Oc2cc(cnc2N)-c2c(nn(C)c2C#N)CN(C)C(=O)c2ccc(F)cc21 [Lorlatinib, (10R)‐7‐amino‐12‐fluoro‐2,10,16‐trimethyl‐15‐oxo‐10,15,16,17‐tetrahydro‐2H‐8,4‐(metheno)pyrazolo[4,3‐h][2,5,11]‐benzoxadiazacyclotetradecine‐3‐carbonitrile]
[1]; 100 mg/100 μCi [14C]lorlatinib
  Geometric mean maximum plasma concentration (Cmax): about 600 ng/mL
  Renal clearance: 1.6 mL/min
  Urinary excretion of unchanged lorlatinib: ~0.7%
[1]; human ADME studies
  Mean terminal plasma elimination half-life (t1/2): about 20 hours
[2]; pH 7.7
  Aqueous solubility: 100 µg/mL
[2]; pH <2
  Aqueous solubility: > 10000 µg/mL
[3]; [5]
  Participants with any serious treatment-related AE: 0 n (%)
  Participants with any treatment-emergent AE: 19 (79) n (%)
  Participants with any treatment-related AE: 19 (79) n (%)
  Treatment-related AE: Acne: 4 (17) n (%)
  Treatment-related AE: Diarrhea: 3 (13) n (%)
  Treatment-related AE: First-degree AV block: 5 (21) n (%)
  Treatment-related AE: Headache: 7 (29) n (%)
[3]; [6]
  Participants with any serious treatment-related AE: 0 n (%)
  Participants with any treatment-emergent AE: 15 (65) n (%)
  Participants with any treatment-related AE: 15 (65) n (%)
  Treatment-related AE: Acne: 2 (9) n (%)
  Treatment-related AE: Diarrhea: 1 (4) n (%)
  Treatment-related AE: First-degree AV block: 2 (9) n (%)
  Treatment-related AE: Headache: 4 (17) n (%)
[3]; [7]
  Participants with any serious treatment-related AE: 0 n (%)
  Participants with any treatment-emergent AE: 19 (83) n (%)
  Participants with any treatment-related AE: 19 (83) n (%)
  Treatment-related AE: Acne: 2 (9) n (%)
  Treatment-related AE: Diarrhea: 2 (9) n (%)
  Treatment-related AE: First-degree AV block: 4 (17) n (%)
  Treatment-related AE: Headache: 7 (30) n (%)
[3]; [8]
  Participants with any serious treatment-related AE: 0 n (%)
  Participants with any treatment-emergent AE: 16 (67) n (%)
  Participants with any treatment-related AE: 16 (67) n (%)
  Treatment-related AE: Acne: 4 (17) n (%)
  Treatment-related AE: Diarrhea: 2 (8) n (%)
  Treatment-related AE: First-degree AV block: 3 (13) n (%)
  Treatment-related AE: Headache: 6 (25) n (%)
[3]; all treatment periods
  Deaths during the study: no deaths
  Participants with serious or severe treatment-related AEs: No participants
[3]; all treatment periods, remainder moderate
  AEs mild in severity (of all AEs): 119 of 135
[4]; [9]
  Ratio (Test/Reference) of Adjusted Means, AUCinf: 107.9%
  Ratio (Test/Reference) of Adjusted Means, AUClast: 107.8%
  Ratio (Test/Reference) of Adjusted Means, Cmax: 129.7%
[4]; [10]
  Ratio (Test/Reference) of Adjusted Means, AUCinf: 104.7%
  Ratio (Test/Reference) of Adjusted Means, AUClast: 104.6%
  Ratio (Test/Reference) of Adjusted Means, Cmax: 90.9%
[4]; [11]
  Ratio (Test/Reference) of Adjusted Means, AUCinf: 100.9%
  Ratio (Test/Reference) of Adjusted Means, AUClast: 99.7%
  Ratio (Test/Reference) of Adjusted Means, Cmax: 70.7%
[4]; 100-mg tablets, fasted (reference), mixed-effects model
  Adjusted geometric mean Cmax: 533.1 ng/mL
[4]; Treatment A: single oral 100-mg dose, tablets, fasted, n = 24, mean ± SD
  Arithmetic mean CL/F: 11.8 ± 2.5 L/h
[4]; Treatment A: single oral 100-mg dose, tablets, fasted, n = 24, value (geometric %CV)
  Geometric mean CL/F: 11.5 (24) L/h
[4]; Treatment B: single oral 100-mg dose, tablets + high-fat meal, n = 23, mean ± SD
  Arithmetic mean CL/F: 11.7 ± 2.8 L/h
[4]; Treatment B: single oral 100-mg dose, tablets + high-fat meal, n = 23, value (geometric %CV)
  Geometric mean CL/F: 11.4 (24) L/h
[4]; Treatment C: single oral 100-mg dose, tablets + rabeprazole 20 mg, fasted, n = 23, mean ± SD
  Arithmetic mean CL/F: 11.9 ± 2.5 L/h
[4]; Treatment C: single oral 100-mg dose, tablets + rabeprazole 20 mg, fasted, n = 23, value (geometric %CV)
  Geometric mean CL/F: 11.6 (24) L/h
[4]; Treatment D: single oral 100-mg dose, oral solution, fasted, n = 24, mean ± SD
  Arithmetic mean CL/F: 11.0 ± 2.4 L/h
[4]; Treatment D: single oral 100-mg dose, oral solution, fasted, n = 24, value (geometric %CV)
  Geometric mean CL/F: 10.7 (24) L/h
[4]; 100 mg, Arithmetic mean AUCinf, Treatment A: single oral 100-mg dose, tablets, fasted, n = 24, mean ± SD
  AUC(0-inf): 8960 ± 2380 ng·h/mL
[4]; 100 mg, Arithmetic mean AUCinf, Treatment B: single oral 100-mg dose, tablets + high-fat meal, n = 23, mean ± SD
  AUC(0-inf): 9030 ± 2280 ng·h/mL
[4]; 100 mg, Arithmetic mean AUCinf, Treatment D: single oral 100-mg dose, oral solution, fasted, n = 24, mean ± SD
  AUC(0-inf): 9620 ± 2440 ng·h/mL
[4]; 100 mg, Arithmetic mean AUClast, Treatment A: single oral 100-mg dose, tablets, fasted, n = 24, mean ± SD
  AUC(0-t): 8380 ± 1990 ng·h/mL
[4]; 100 mg, Arithmetic mean AUClast, Treatment B: single oral 100-mg dose, tablets + high-fat meal, n = 23, mean ± SD
  AUC(0-t): 8460 ± 1940 ng·h/mL
[4]; 100 mg, Arithmetic mean AUClast, Treatment D: single oral 100-mg dose, oral solution, fasted, n = 24, mean ± SD
  AUC(0-t): 8990 ± 2040 ng·h/mL
[4]; 100 mg, Arithmetic mean Cmax, Treatment A: single oral 100-mg dose, tablets, fasted, n = 24, mean ± SD
  Cmax: 559 ± 115 ng/mL
[4]; 100 mg, Arithmetic mean Cmax, Treatment D: single oral 100-mg dose, oral solution, fasted, n = 24, mean ± SD
  Cmax: 722 ± 185 ng/mL
[4]; 100 mg, Arithmetic mean t1/2, Treatment A: single oral 100-mg dose, tablets, fasted, n = 24, mean ± SD
  half-life: 24.2 ± 5.2 h
[4]; 100 mg, Arithmetic mean t1/2, Treatment B: single oral 100-mg dose, tablets + high-fat meal, n = 23, mean ± SD
  half-life: 23.7 ± 6 h
[4]; 100 mg, Arithmetic mean t1/2, Treatment D: single oral 100-mg dose, oral solution, fasted, n = 24, mean ± SD
  half-life: 24.1 ± 5.4 h
[4]; 100 mg, Geometric mean AUCinf, Treatment A: single oral 100-mg dose, tablets, fasted, n = 24, value (geometric %CV)
  AUC(0-inf): 8710 ng·h/mL
[4]; 100 mg, Geometric mean AUCinf, Treatment B: single oral 100-mg dose, tablets + high-fat meal, n = 23, value (geometric %CV)
  AUC(0-inf): 8780 ng·h/mL
[4]; 100 mg, Geometric mean AUCinf, Treatment D: single oral 100-mg dose, oral solution, fasted, n = 24, value (geometric %CV)
  AUC(0-inf): 9360 ng·h/mL
[4]; 100 mg, Geometric mean AUClast, Treatment B: single oral 100-mg dose, tablets + high-fat meal, n = 23, value (geometric %CV)
  AUC(0-t): 8260 ng·h/mL
[4]; 100 mg, Geometric mean AUClast, Treatment D: single oral 100-mg dose, oral solution, fasted, n = 24, value (geometric %CV)
  AUC(0-t): 8790 ng·h/mL
[4]; 100 mg, Geometric mean Cmax, Treatment A: single oral 100-mg dose, tablets, fasted, n = 24, value (geometric %CV)
  Cmax: 548 ng/mL
[4]; 100 mg, Geometric mean Cmax, Treatment B: single oral 100-mg dose, tablets + high-fat meal, n = 23, value (geometric %CV)
  Cmax: 489 ng/mL
[4]; 100 mg, Geometric mean Cmax, Treatment D: single oral 100-mg dose, oral solution, fasted, n = 24, value (geometric %CV)
  Cmax: 705 ng/mL
[4]; 100 mg, Treatment B: single oral 100-mg dose, tablets + high-fat meal, n = 23
  Tmax: 2 h
[4]; 100 mg, Treatment D: single oral 100-mg dose, oral solution, fasted, n = 24
  Tmax: 1 h
[4]; Arithmetic mean AUCinf, Treatment C: single oral 100-mg dose, tablets + rabeprazole 20 mg, fasted, n = 23, mean ± SD
  AUC(0-inf): 8880 ± 2430 ng·h/mL
[4]; Arithmetic mean AUClast, Treatment C: single oral 100-mg dose, tablets + rabeprazole 20 mg, fasted, n = 23, mean ± SD
  AUC(0-t): 8190 ± 1930 ng·h/mL
[4]; Arithmetic mean Cmax, Treatment C: single oral 100-mg dose, tablets + rabeprazole 20 mg, fasted, n = 23, mean ± SD
  Cmax: 398 ± 114 ng/mL
[4]; Geometric mean AUCinf, Treatment C: single oral 100-mg dose, tablets + rabeprazole 20 mg, fasted, n = 23, value (geometric %CV)
  AUC(0-inf): 8630 ng·h/mL
[4]; Geometric mean AUClast, Treatment C: single oral 100-mg dose, tablets + rabeprazole 20 mg, fasted, n = 23, value (geometric %CV)
  AUC(0-t): 8010 ng·h/mL
[4]; Geometric mean Cmax, Treatment C: single oral 100-mg dose, tablets + rabeprazole 20 mg, fasted, n = 23, value (geometric %CV)
  Cmax: 383 ng/mL
[4]; Treatment C: single oral 100-mg dose, tablets + rabeprazole 20 mg, fasted, n = 23
  Tmax: 2 h
[4]; single 100-mg oral dose, fasted
  Higher Cmax with the oral solution than with the tablet formulation: ~30%
